CDK5 p35 inh: inhibitors of human CDK5/p35 kinase | 330,000 compounds, 0.01% hits | inhibition, % at 10 µM | AID 488839 | Recombinant CDK5/p35, ADP-Glo luminescence, 60 min | Q00535+Q15078;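 active = highest replicate inhibition of at least 50% and at least 75% of replicates reaching 50%; inconclusive = only one of the two criteria met; inactive = both criteria failed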
GSIS activator: primary screen for activators of insulin secretion dependent on glucose, INS-1E cells, GLuc reporter luminescence; INS-1E GLuc reporter insulin secretion, 2-3 h; activation, % at 16.6 µM; 370,000 compounds, 0.61% hits;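 active = lowest replicate activation of at least 40%, so every replicate reaches that level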
GSK3 alpha inh: blocks human GSK-3 alpha kinase. 320,000 compounds, 0.1% hits. inhibition, % at 10 µM. ADP-Glo luminescence, 60 min;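 active = more than half of replicates show inhibition above 20%; inconclusive = some but at most half of replicates above 20% inhibition; inactive = no replicate shows inhibition above 20%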;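 note: GST-tagged GSK-3 alpha with peptide substrate and 25 µM ATP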
STK33 inh: inhibitors of human STK33 kinase | Q9BYT3 | purified STK33, MBP phosphorylation, ADP-Glo luminescence | inhibition, % at 10 µM | 320,000 compounds, 0.073% hits;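 active = inhibition at or above 25%, using the most active replicate where run in duplicate; inactive = inhibition below 25%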
Env fusion inh: blocks HIV Env-driven cell-cell fusion | HeLa-JRFL Env/CEM21 cell fusion, luciferase | inhibition, % at 12.3 µM | 360,000 compounds, 1.1% hits;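 active = mean replicate inhibition score of at least 50 and every replicate individually at or above 50; inconclusive = only one of the two criteria met; inactive = mean below 50 and not all replicates reaching 50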
GSK3B inh: blocks human GSK3beta kinase activity; 300,000 compounds, 0.038% hits; P49841; activity score (negative = inhibition), % at 10 µM; AID 2097; GST-GSK3beta kinase, ADP-Glo luminescence, 60 min; hits give low values;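 active = more than half of replicate wells score below -50%, meaning over 50% inhibition versus plate controls; inconclusive = some replicates but at most half score below -50%; inactive = no replicate scores below -50%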
Target sequence (P49841 whole entry, looked up): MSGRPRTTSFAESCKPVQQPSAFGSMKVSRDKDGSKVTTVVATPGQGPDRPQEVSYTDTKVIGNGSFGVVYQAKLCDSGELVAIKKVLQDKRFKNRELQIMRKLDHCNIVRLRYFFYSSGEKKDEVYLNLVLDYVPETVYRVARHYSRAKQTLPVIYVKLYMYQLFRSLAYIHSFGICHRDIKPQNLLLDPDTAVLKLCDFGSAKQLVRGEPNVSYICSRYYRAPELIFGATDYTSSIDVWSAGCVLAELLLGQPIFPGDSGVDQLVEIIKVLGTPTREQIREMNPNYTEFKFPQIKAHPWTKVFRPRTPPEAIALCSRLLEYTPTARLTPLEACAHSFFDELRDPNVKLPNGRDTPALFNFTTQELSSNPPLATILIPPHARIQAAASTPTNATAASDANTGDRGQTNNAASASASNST
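Test system: GST-tagged human GSK3beta kinase, cell-free; evaluation: activity score scaled between in-plate DMSO and GW8510 controls; measured by: ADP-Glo luminescence; incubation: 60 min reaction, RT; benchmarks: DMSO and 20 µM GW8510; reagent: peptide substrate plus 25 µM ATP (final); medium: Tris/MgCl2 kinase buffer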
Large screens that a line does not name were inactive; ! = not active in a repeat; [ ] = another dose, or the depositor's remark. Most compounds without a hit are left out; they make up all but 1.4% or so of the library.

COc1ccc2nc3ccccc3nc2c1NC(=O)c1ccc(Cl)cc1	GSIS activator 70
CCC(C)Oc1cc(-c2ccnc(Nc3cccc(Cl)c3)n2)ccn1 (configuration not stated)	Env fusion inh 66.3
COc1cccc2c1C(=O)c1c(O)c3c(c(O)c1C2=O)CC(O)(C(C)=O)CC3OC1CC(N(C)C)C(O)C(C)O1 (configuration not stated)	Env fusion inh 57.9 (no result: GSK3 alpha inh, STK33 inh, GSK3B inh)
CCCCCCCCN1C(=O)[C@@H](CC(=O)N2CCCC2)C[C@@]2(C(=O)OC)C1=C[C@H](C1CCCC1)O[C@@H]2C	GSIS activator 112 (no result: CDK5 p35 inh, GSK3 alpha inh, STK33 inh, GSK3B inh)
COc1cc2c(cc1OC)C(c1ccc(-c3cc(Cl)ccc3Cl)o1)=NCC2	none (no result: GSIS activator, Env fusion inh)
O=C(NCC(c1cccnc1)N1CCN(c2ccc(F)cc2)CC1)c1ccccc1 (configuration not stated)	none (no result: GSIS activator, Env fusion inh)
CCC(=O)N1CC(=O)N2[C@@H](CO)[C@H](c3ccc(C#CCc4ccccc4)cc3)[C@@H]2C1	none (no result: CDK5 p35 inh, GSK3 alpha inh, STK33 inh, Env fusion inh, GSK3B inh)
O=C1CCCc2[nH]c3cccc(/C(=C/c4ccccc4)c4ccccc4)c3c21	Env fusion inh 70
O=C(Nc1ccc(Cl)c(Cl)c1)N[C@H]1CC[C@H](CCn2cc(C3CCCC3)nn2)O[C@@H]1CO	none (no result: CDK5 p35 inh, GSK3 alpha inh, STK33 inh, Env fusion inh, GSK3B inh)
CCCN(CCC)c1ncnc2nc[nH]c12	Env fusion inh 62
O=C(C[C@H]1CC[C@@H](NC(=O)C2CCOCC2)[C@@H](CO)O1)NCc1ccccc1Cl	none (no result: CDK5 p35 inh, GSK3 alpha inh, STK33 inh, GSK3B inh)
C[C@H](CO)N1C[C@H](C)[C@H](CN(C)C(=O)C2CCOCC2)Oc2ncc(C3=CCCCC3)cc2C1=O	Env fusion inh inconclusive (no result: CDK5 p35 inh, GSK3 alpha inh, STK33 inh, GSK3B inh)
CCCn1c(=S)[nH]c2cc(C(=O)N3CCCC(C(=O)OCC)C3)ccc2c1=O (configuration not stated)	Env fusion inh 83.6 (no result: GSIS activator)
O=[N+]([O-])c1ccc(COc2ccc(-c3[nH]ncc3-c3ccc(Cl)cc3)c(O)c2)cc1	GSIS activator 41 (no result: Env fusion inh)
COc1cc(CSc2nnnn2-c2ccc(C)cc2)cc(OC)c1OC	Env fusion inh 95.2 (no result: GSIS activator)
O=C(NN=Cc1ccccc1Cl)c1cccc2ccccc12	GSIS activator 80 (no result: GSK3 alpha inh, STK33 inh, GSK3B inh)
FC(F)(F)c1cccc(NC(=S)Nc2ccc(Cl)c(Cl)c2)c1	none
COc1ccc2c3c([nH]c2c1)[C@H](CO)N(Cc1cccc(F)c1)CC31CN(Cc2ccccn2)C1	none (no result: CDK5 p35 inh, GSK3 alpha inh, STK33 inh, Env fusion inh, GSK3B inh)
CNC(=O)c1c[nH]c2ccc(S(=O)(=O)Nc3ccccc3F)cc2c1=O	STK33 inh 46
C[C@H]1CCCCO[C@@H](CN(C)S(=O)(=O)c2ccc(Cl)cc2)[C@@H](C)CN([C@@H](C)CO)C(=O)c2cc(NC(=O)NC3CCCCC3)ccc2O1	none (no result: CDK5 p35 inh, GSK3 alpha inh, STK33 inh, GSK3B inh)
COc1ccc(-c2cnc3c(c2)C(=O)N([C@H](C)CO)C[C@@H](C)[C@H](CN(C)C(=O)C2CCCCC2)O3)cc1	none (no result: CDK5 p35 inh, GSK3 alpha inh, STK33 inh, Env fusion inh, GSK3B inh)
C[C@@H]1CN([C@@H](C)CO)C(=O)c2cc(NC(=O)Nc3ccc(F)cc3)ccc2O[C@@H]1CN(C)S(=O)(=O)c1ccccc1	none (no result: CDK5 p35 inh, GSK3 alpha inh, STK33 inh, Env fusion inh, GSK3B inh)
CCCNC(=O)N1[C@H](CO)[C@H](c2ccccc2)C12CN(C(=O)c1cccnc1)C2	none (no result: CDK5 p35 inh, GSK3 alpha inh, STK33 inh, Env fusion inh, GSK3B inh)
CCC(=O)Nc1ccc(C(=O)N/N=C/c2cccnc2)cc1	GSIS activator 44
Cc1ccc(SCCCCN2CCOCC2)cc1	none
O=C(Nc1ccccn1)c1ccc(C(=O)c2ccccc2)cc1	none
CC1CCCCC12NC(=O)N(CC(=O)Nc1sc3c(c1C(N)=O)CCC3)C2=O (configuration not stated)	GSK3 alpha inh 58 (no result: GSIS activator, Env fusion inh)
COc1ccc(OC)c(C2=Nn3c(nnc3-c3cc(OC)c(OC)c(OC)c3)SC2)c1	none
COc1cc(/C=C/C(O)=C/C(=O)/C=C/c2ccc(O)cc2)ccc1O	STK33 inh 43.0 (no result: GSK3B inh)
Cc1cc2nncn2c2ccccc12	none (no result: GSIS activator)
C[C@@H]1CN([C@H](C)CO)C(=O)c2cccc(NS(=O)(=O)c3ccccc3)c2O[C@@H]1CN(C)C(=O)Nc1ccc(F)cc1	none (no result: CDK5 p35 inh, GSK3 alpha inh, STK33 inh, Env fusion inh, GSK3B inh)
C[C@@H]1CCCCO[C@@H](CN(C)CC2CCCCC2)[C@H](C)CN([C@@H](C)CO)C(=O)c2cc(NC(=O)c3ccccc3)ccc2O1	Env fusion inh inconclusive (no result: CDK5 p35 inh, GSK3 alpha inh, STK33 inh, GSK3B inh)
CC[C@@]12C(=O)N(c3cccc(C)c3)C(=O)N1[C@H](c1ccc(Br)cc1)[C@@H]1C(=O)N(C(C)(C)C)C(=O)[C@@H]12	none
COc1c(F)cc2[nH]c3c(c2c1F)CCNC3=O	Env fusion inh 65.1
N#Cc1c(NC(=O)CSc2ncc(-c3ccccc3)n2CC2CCCO2)sc2c1CCCC2 (configuration not stated)	Env fusion inh 67.5 (no result: GSIS activator)
C[C@@H]1CCCCO[C@@H](CN(C)CC2CCCCC2)[C@H](C)CN([C@H](C)CO)C(=O)c2cc(NC(=O)c3ccccc3)ccc2O1	Env fusion inh 67[16.7 µM] (no result: CDK5 p35 inh, GSK3 alpha inh, STK33 inh, GSK3B inh)
Fc1cccc(-c2ccc(C3[C@@H]4CN(Cc5ccccc5F)C[C@H]3N4)cc2)c1 (some centres not stated)	GSIS activator 804.5! (no result: CDK5 p35 inh, GSK3 alpha inh, STK33 inh, Env fusion inh, GSK3B inh)
O=C(N/N=C/c1cccc2ccccc12)c1ccccc1Cl	none
Cc1ccccc1-c1cnc2c(c1)C(=O)N([C@@H](C)CO)C[C@H](C)[C@@H](CN(C)C(=O)c1ccccc1)O2	none (no result: CDK5 p35 inh, GSK3 alpha inh, STK33 inh, GSK3B inh)
COc1ccc(CC(=O)Oc2ccc(C)cc2Br)cc1OC	Env fusion inh 61.3

Source: PubChem BioAssay (Broad Institute)
